The data set relates to A549 cells. The data set is described as follows: Cytotoxicity assay. Format: cell-based, human. The procedure, abridged: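 A549 cells (ATCC) seeded in 96-well plates at 5 × 10^3 cells per mL, grown 24 h. Medium replaced with matched concentrations (up to 160 μg mL−1) of free drug or peptide-nanocage-encapsulated drug (pH 8.09). Nanocages were made by emulsifying drug in chloroform into 1 mM peptide/PBS pH 7.4. After 24 h, CCK-8 added for 3 h; OD 450 nm read. Viability = (ODtest − ODblank)/(ODcontrol − ODblank) × 100%.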

“Also recorded” adds a separate entry of the source. Where no end group is shown, it is not given here.

As to `CC(=O)O[C@H]1C(=O)[C@@]2(C)[C@H]([C@H](OC(=O)c3ccccc3)[C@]3(O)C[C@H](OC(=O)[C@H](O)[C@@H](NC(=O)c4ccccc4)c4ccccc4)C(C)=C1C3(C)C)[C@]1(OC(C)=O)CO[C@@H]1C[C@@H]2O` [PTX, Paclitaxel, reference compound], the cell survival rate result (160 μg mL^−1, 24 h culture, CCK-8, OD 450 nm) is given as “approximately 60%”.
For “GNNQQNYPKKPGNNQQNY [GSLP, GNNQQNY-PKKP-GNNQQNY]”, the “cytotoxicity (in words)” value (24 h culture, CCK-8) is “not concentration-dependent toxic; also recorded: do not exhibit cytotoxicity”.

Values taken from publication PMC10126818 (RSC Advances, 2023).
